MrgX1 ag = activates human MrgX1 receptor signaling; AID 588627; B-score at 10 µM; Q96LB2; 310,000 tested, 0.44% active; MrgX1-HEK293 cells, Fluo-4 calcium fluorescence, agonist mode; hits give high values;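 active means calcium response B-score plate-corrected fluorescence ratio at least 3 library SD, with starting fluorescence B-score inside 5 SD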
Target sequence (Q96LB2 whole entry, looked up): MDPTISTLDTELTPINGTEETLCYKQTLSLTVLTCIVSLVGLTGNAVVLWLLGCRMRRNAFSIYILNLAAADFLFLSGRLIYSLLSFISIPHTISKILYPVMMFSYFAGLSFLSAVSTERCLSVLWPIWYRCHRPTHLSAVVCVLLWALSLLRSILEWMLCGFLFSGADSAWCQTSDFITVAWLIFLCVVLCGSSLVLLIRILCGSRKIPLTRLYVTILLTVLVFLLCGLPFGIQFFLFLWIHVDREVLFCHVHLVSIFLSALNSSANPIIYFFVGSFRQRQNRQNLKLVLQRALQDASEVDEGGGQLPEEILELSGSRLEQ
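Material: HEK293 cells stably expressing human MrgX1 receptor | Quantity: 15,000 cells per well | Times: Cells plated overnight, dye loaded 0.5 h 37 °C, 0.5 h room temperature | Measured by: Kinetic Fluo-4 NW fluorescence of intracellular calcium | Control set: Positive and negative controls per plate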
MrgX1 antagonist = human MrgX1 receptor antagonism, primary screen; Q96LB2; AID 588676; MRGX1-HEK293 calcium flux, Fluo-4, BAM8-22 antagonism; hits give low values; 310,000 tested, 1.3% active; B-score at 10 µM;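 active means calcium-response B-score plate-corrected more than 3 library SD below zero, starting fluorescence within 5 deviations, no agonist response on first addition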;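 further: peak minus trough fluorescence over baseline after final BAM8-22 challenge near maximal dose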
RGS4 inh = human RGS4 inhibition; P49798; HEK293 M3R/RGS4 inducible, Fluo-4 calcium flux; hits give high values; triggered by carbachol at its EC20; B-score at 10 µM; 310,000 tested, 0.45% active;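 active means B-score, a plate-corrected calcium signal, over three deviations above library mean, with baseline fluorescence within five deviations of library mean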;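 further: RGS4 expression induced by doxycycline in cells with stable M3 receptor; B-score is computed from the integrated fluorescence ratio over baseline after carbachol; higher B-score means a larger calcium signal and so more RGS4 inhibition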
Target sequence (P49798 whole entry, looked up): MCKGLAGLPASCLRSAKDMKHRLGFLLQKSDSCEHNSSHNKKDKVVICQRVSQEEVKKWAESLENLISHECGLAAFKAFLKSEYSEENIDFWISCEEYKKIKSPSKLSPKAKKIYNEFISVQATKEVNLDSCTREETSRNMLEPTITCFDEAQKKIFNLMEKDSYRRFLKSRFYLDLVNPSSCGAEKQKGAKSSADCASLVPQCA
RGS4 act = potentiators or activators of RGS4 | HEK293 M3R/inducible RGS4, carbachol calcium flux Fluo4; hits give low values | B-score at 10 µM | 310,000 tested, 0.92% active | AID 463111;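 active means B-score of the integrated calcium signal more than 4 SD below the library mean, with starting fluorescence not abnormally high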;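 further: negative B-score means reduced calcium response which marks RGS4 activation or potentiation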
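System – HEK293 FlpIn-TREx cells, stable M3R, doxycycline-inducible RGS4 · Reagent – ECmax carbachol challenge · Times – compound preincubation 20 min at room temperature before agonist · Technique – Fluo4 fluorescence kinetic imaging of calcium · Measure – B score of integrated Fluo4 ratio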
MrgX1 PAM = allosterically activates human MrgX1 receptor signaling; Q96LB2; MrgX1-HEK293, Fluo-4 calcium flux, FDSS; hits give high values; B-score at 10 µM; 310,000 tested, 0.63% active; AID 588675;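 active means plate-corrected calcium response at least 3 library SD above typical, normal starting fluorescence, not activating the receptor alone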;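 further: compound read alongside a low EC10 to EC30 dose of BAM8-22 agonist; peak minus trough fluorescence over baseline measured at the second addition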
An asterisk follows results filed as active; ! = not active in a repeat. The list is not random: actives were taken first. Their share in the collection is about 3.5%.

CN(CCOc1ccc(Cl)cc1)C(=O)CN1C(=O)NC2(CCCC2)C1=O was read as MrgX1 ag inactive, MrgX1 antagonist inactive, RGS4 inh inactive, RGS4 act inactive and MrgX1 PAM inactive.
Nc1ccc2c(c1)C(=O)c1ccccc1-2 was read as MrgX1 ag inactive, MrgX1 antagonist inactive, RGS4 inh inactive, RGS4 act inactive and MrgX1 PAM inactive.
Screening O=C(Nc1ccc(C(=O)N2CCC(N3CCCC3)CC2)cc1)c1ccc(Br)o1 returned MrgX1 ag inactive, MrgX1 antagonist inactive and MrgX1 PAM inactive.
For CCOc1c(Br)cc(CNc2ccc3c(c2)OCCO3)cc1OC the results were MrgX1 ag inactive, MrgX1 antagonist inactive, RGS4 inh inactive, RGS4 act inactive and MrgX1 PAM inactive.
COC(=O)c1sc(NC(=O)C2CCCCC2C(=O)O)c(C(=O)OC)c1C (configuration not stated) was read as MrgX1 ag inactive, MrgX1 antagonist inactive, RGS4 inh inactive, RGS4 act inactive and MrgX1 PAM inactive.
CN1CCN(C2=Nc3cc(Cl)ccc3Nc3ccccc32)CC1 was read as MrgX1 ag inactive, MrgX1 antagonist inactive, RGS4 inh inactive, RGS4 act -7.5* and MrgX1 PAM inactive.
For CN(C)CCOC(c1ccccc1)c1ccccc1 (tested in a mixture with another compound) the results were MrgX1 ag inactive, MrgX1 antagonist inactive, RGS4 inh inactive, RGS4 act inactive and MrgX1 PAM inactive.
Screening O=C(Nc1ccc(N2CCCC2)cc1)c1cc([N+](=O)[O-])ccc1N1CCOCC1 returned MrgX1 ag inactive, MrgX1 antagonist inactive, RGS4 inh inactive, RGS4 act inactive and MrgX1 PAM inactive.
`CCN(CC(=O)Nc1ccccc1OC)CC(=O)Nc1ccccc1-c1ccccc1` gave MrgX1 ag inactive, MrgX1 antagonist inactive, RGS4 inh inactive, RGS4 act inactive and MrgX1 PAM inactive.
`COc1ccc(OCc2cc(C(=O)NCCN3CCCc4ccccc43)no2)c(Cl)c1` gave MrgX1 ag inactive, MrgX1 antagonist inactive, RGS4 inh inactive, RGS4 act -7.5* and MrgX1 PAM inactive.
Screening COc1ccccc1NC(=O)C1=C(C)NC2=C(C(=O)CC(c3ccc(OC)c(OC)c3)C2)C1c1coc2ccccc2c1=O (configuration not stated) returned MrgX1 ag inactive, MrgX1 antagonist inactive, RGS4 inh inactive, RGS4 act inactive and MrgX1 PAM inactive.
For Nc1ccc(/C=C/C(=O)c2ccco2)cc1 the results were MrgX1 ag 50*, MrgX1 antagonist inactive, RGS4 inh inactive, RGS4 act inactive and MrgX1 PAM inactive.
Screening CCOC(=O)C(/C(C)=N/NC(=O)C1CC1c1ccccc1)C(C)C (configuration not stated) returned MrgX1 ag inactive, MrgX1 antagonist inactive, RGS4 inh inactive, RGS4 act inactive and MrgX1 PAM inactive.
For CC(C)NC(=O)c1ccccc1NC(=O)/C=C/c1cccc([N+](=O)[O-])c1 the results were MrgX1 ag inactive, MrgX1 antagonist -4.5*, RGS4 inh inactive, RGS4 act inactive and MrgX1 PAM inactive.
`C=CCOc1ccc2c(OC)c3ccoc3nc2c1OC` gave MrgX1 ag inactive, MrgX1 antagonist inactive, RGS4 inh inactive, RGS4 act inactive and MrgX1 PAM inactive.
Screening O=C(c1ccc2nc3ccccc3c(=O)n2c1)N1CCN(Cc2ccc3c(c2)OCO3)CC1 returned MrgX1 ag inactive, MrgX1 antagonist -9.6*, RGS4 inh inactive, RGS4 act inactive and MrgX1 PAM inactive.
Screening CC(=O)c1sc(NC(=O)c2ccccc2)nc1-c1ccccc1 returned MrgX1 ag inactive, MrgX1 antagonist inactive, RGS4 inh inactive, RGS4 act inactive and MrgX1 PAM inactive.
Screening O=C(NC1CCCC1)C(c1ccccc1F)N(C(=O)c1ccco1)C1CCCC1 (configuration not stated) returned MrgX1 ag inactive, MrgX1 antagonist inactive, RGS4 inh inactive, RGS4 act -7.1* and MrgX1 PAM inactive.
For CCCn1c(SCC(=O)N2N=C3/C(=C/c4ccc(OC)cc4)CCCC3C2c2ccc(OC)cc2)n[nH]c1=O (configuration not stated) the results were MrgX1 ag inactive, MrgX1 antagonist -5.1*, RGS4 inh inactive, RGS4 act inactive and MrgX1 PAM inactive.
`Cc1nnc(SCc2cc(=O)[nH]c(/N=C(\N)Nc3ccccc3Sc3ccccc3)n2)s1` gave MrgX1 ag inactive, MrgX1 antagonist inactive, RGS4 inh inactive, RGS4 act -7.4* and MrgX1 PAM inactive.
Screening COc1ccc(CCN2Cc3c(N)cccc3C2=O)cc1OC returned MrgX1 ag inactive, MrgX1 antagonist inactive, RGS4 inh inactive, RGS4 act inactive and MrgX1 PAM inactive.
`Cc1cc(Cl)ccc1Oc1ncnc2oc(-c3ccccc3)cc12` gave MrgX1 ag inactive, MrgX1 antagonist inactive, RGS4 inh inactive, RGS4 act inactive and MrgX1 PAM 12*.
For Cc1sc(NC(=O)C2=COCCO2)nc1-c1ccc(Cl)cc1 the results were MrgX1 ag inactive, MrgX1 antagonist inactive, RGS4 inh inactive, RGS4 act inactive and MrgX1 PAM inactive.
`CC(=O)N1CCN(Cc2nc(C(c3ccccc3)c3ccccc3)no2)CC1` gave MrgX1 ag inactive, MrgX1 antagonist inactive, RGS4 inh inactive, RGS4 act -7.5* and MrgX1 PAM inactive.
`C/C(CC(C)(C)C1CCCCC1)=N\NC(N)=S` gave MrgX1 ag inactive, MrgX1 antagonist -8.7*, RGS4 inh inactive, RGS4 act inactive and MrgX1 PAM inactive.
Screening CC(=O)NC(CC(=O)O)c1ccccc1 (configuration not stated) returned MrgX1 ag inactive, MrgX1 antagonist inactive, RGS4 inh inactive, RGS4 act inactive and MrgX1 PAM inactive.
For O=C(Nc1ccccc1Cl)O/N=C/c1ccncc1 the results were MrgX1 ag inactive, MrgX1 antagonist inactive, RGS4 inh inactive, RGS4 act inactive and MrgX1 PAM inactive.
For CCOC(=O)C(Cc1ccccc1)NC(=O)Cn1nnc(-c2ccc(SC)cc2)n1 (configuration not stated) the results were MrgX1 ag inactive, MrgX1 antagonist -6.9*, RGS4 inh inactive, RGS4 act inactive and MrgX1 PAM inactive.
Screening Cc1ccc(C)c2sc(N3CCN(C(=O)c4ccc([N+](=O)[O-])o4)CC3)nc12 returned MrgX1 ag inactive, MrgX1 antagonist -7.5*, RGS4 inh inactive, RGS4 act inactive and MrgX1 PAM inactive.

Compound activity (PubChem BioAssay)
